Published values gathered from unrelated publications.
Compare with care: the assays were run in different laboratories.
JAK1: Tyrosine-protein kinase JAK1 (JAK1, Homo sapiens, UniProt P23458)
JAK1 JH2: Tyrosine-protein kinase JAK1, JH2 (JAK1, Homo sapiens, UniProt P23458)
JAK1 JH1: Tyrosine-protein kinase JAK1, JH1 (JAK1, Homo sapiens, UniProt P23458)

`CN1CC(Oc2cnc(C#N)cc2-c2ccn3nc(NC(=O)C4CC4)cc3c2)C1` gave an inhibition of -10% (JAK1; enzyme activity, inhibitor; 1 µM).
With `N#CCCc1ccc2c(c1)-c1[nH]c3ccc([N+](=O)[O-])cc3c1CC(=O)N2` the remaining signal was 91.9% (JAK1; cell-free assay; 0.5 µM).
For `O=C(N1CCS(=O)(=O)CC1)N1C[C@H](c2ccc(OC(F)(F)F)cc2)C[C@H](c2nc(C3CC3)no2)C1`, the remaining binding was 100% (JAK1 JH2; cell-free assay, competition with immobilised ligand; 1 µM).
The inhibition of `COc1cc2ncnc(Nc3ccc(Oc4ccccc4)cc3C)c2cc1OC` is reported as -5% (JAK1; enzyme activity, inhibitor; 1 µM).
The remaining binding of `O=S(=O)(NC1CCC(c2cc(F)ccc2F)(S(=O)(=O)c2ccc(Cl)cc2)CC1)C(F)(F)F` (stereo not drawn) is reported as 100% (JAK1 JH2; cell-free assay, competition with immobilised ligand; 1 µM).
The remaining signal of `N[C@H]1CCN(c2nccc(-c3cnn4ncccc34)n2)C1` is reported as 100% (JAK1 JH1; cell-free assay; 1 µM).
With `O=C(O)[C@H]1[C@H](Cn2nnc3ccccc3c2=O)CC[C@@H]1C(=O)c1ccc(OCCC2CCOCC2)cc1` the remaining binding was 88% (JAK1 JH1; cell-free assay, competition with immobilised ligand; 1 µM).
`CC/C(=N\NC(=O)NCc1cccc(O)c1)c1ccc(O)c(C)c1O` has an inhibition of 3.4% (JAK1; enzyme activity, inhibitor; 0.1 µM).
`O=C1CCc2cc(Nc3cc(OC4CCOCC4)c([N+](=O)[O-])cc3Cl)ccc2N1` has a remaining binding of 100% (JAK1 JH2; cell-free assay, competition with immobilised ligand; 1 µM).
For `O=C1NC(=O)c2cc(Nc3ccc(F)cc3)c(Nc3ccc(F)cc3)cc21`, the remaining signal was 91.5% (JAK1; cell-free assay; 0.5 µM).
With `C=CC(=O)Nc1cc(Nc2nccc(Nc3cc(Cl)c(F)cc3C(C)(C)O)n2)c(OC)cc1N1CC[C@@H](N(C)C)C1` the inhibition was 6% (JAK1; enzyme activity, inhibitor; 1 µM).
For `CN(c1ccnc(CNc2nc(Nc3ccc4c(c3)CC(=O)N4)ncc2C(F)(F)F)n1)S(C)(=O)=O`, the remaining binding was 94% (JAK1 JH1; cell-free assay, competition with immobilised ligand; 1 µM).
`CNc1cc(Oc2cc(C(=O)Nc3cc(N4CCN(C)CC4)cc(C(F)(F)F)c3)ccc2C)ncn1` has an inhibition of -25.7% (JAK1 JH2; target engagement in cells, inhibitor, chemoproteomics; Huh-7; 1 µM).
`Cc1c(NC(=O)c2cc(C(N)=O)nc3cc(F)ccc23)c(C(F)(F)F)nn1Cc1ccc(C#N)cc1` has a remaining binding of 100% (JAK1 JH1; cell-free assay, competition with immobilised ligand; 1 µM).
`O=C1Nc2ccc(Cl)cc2C1=Cc1cc(Cl)c(O)c(Cl)c1` has a remaining signal of 103% (JAK1; cell-free assay; 0.5 µM).
For `CS(=O)(=O)N1CCCC(NC(=O)[C@H](CCC2CCCCC2)NC(=O)c2ccc(CNC(=O)c3cnc4ccccn34)cc2)C1` (stereo partly drawn), the remaining binding was 64% (JAK1 JH1; cell-free assay, competition with immobilised ligand; 0.1 µM).
`Cc1ccc(C(=O)Nc2ccc(CN3CCN(C)CC3)c(C(F)(F)F)c2)cc1C#Cc1cnc2cccnn12` has a remaining activity of 86% (JAK1; enzyme activity, inhibitor; 23.5 nM).
The remaining signal of `c1cnn2ncc(-c3ccnc(N4CCC45COC5)n3)c2c1` is reported as 95% (JAK1 JH1; cell-free assay; 1 µM).
`O=C(Nc1cnn(-c2csc(C(=O)NC3COC3)c2)c1)Nc1c(F)cccc1Cl` gave a remaining activity of 107% (JAK1; enzyme activity, inhibitor; 5 µM).
`Nc1ncnc2occ(-c3ccc(NC(=O)Nc4cc(C(F)(F)F)ccc4F)cc3)c12` gave a remaining signal of 0.9% (JAK1 JH1; cell-free assay, inhibitor; 20 µM).
For `O=C(CSc1nc2nccnc2c(=O)n1CCc1ccccc1)Nc1nccs1`, the inhibition was 1% (JAK1; enzyme activity, inhibitor; 10 µM).
`Cc1ccc(C(=O)NCc2ccsc2)cc1C#Cc1cn(C(C)C)c2ncnc(N)c12` has an activity vs control of 94% (JAK1 JH1; enzyme activity, inhibitor; 1 µM).
`CC(C)(C)c1nc(-c2cccc(NS(=O)(=O)c3c(F)cccc3F)c2F)c(-c2ccnc(N)n2)s1` gave a remaining activity of 84% (JAK1; enzyme activity, inhibitor, radiometric; 1 µM).
With `Cc1sc(C(=O)NC2COC2)cc1-n1cc(NC(=O)Nc2c(F)cccc2Cl)cn1` the remaining activity was 72.2% (JAK1; enzyme activity, inhibitor; 10 µM).
The activity vs control of `c1nc2c(Nc3ccc4c(c3)OCCO4)nc(Nc3ccc4c(c3)OCCO4)nc2[nH]1` is reported as 52% (JAK1 JH1; enzyme activity, inhibitor; 10 µM).
The remaining binding of `CCOC(=O)c1cc2cc(-c3cc(C(=O)NCc4ccc(C(=O)O)cc4)nn3C)ccc2[nH]1` is reported as 100% (JAK1 JH1; cell-free assay, competition with immobilised ligand; 0.1 µM).
`CN(C)C1CCN(CC#Cc2nn(C3CCCC3)c3nc(NCc4ccccc4)ncc23)C1` (stereo not drawn) has an inhibition of 2% (JAK1; enzyme activity, inhibitor, FRET; 10 µM).
